The target of assay [1] is Histone-lysine N-methyltransferase EZH2 (Homo sapiens, UniProt Q15910). The format is cell-based, Sf9.
Assay [2] deals with T1, Protein cereblon/Histone-lysine N-methyltransferase EZH2 (Homo sapiens) (UniProt Q15910+Q96SW2). Kind of assay: PROTAC activity at CRBN E3 ligase/EZH2 in PRC2 complex in human WSUDLCL2 cells assessed as induction of SUZ12 degradation at up to 10 uM incubated for 72 hrs by Western blot analysis. Particulars: dose microM <=10, time 72.0 hrs. It counts as cell-based.
T1 sequence (Q15910 whole entry, looked up): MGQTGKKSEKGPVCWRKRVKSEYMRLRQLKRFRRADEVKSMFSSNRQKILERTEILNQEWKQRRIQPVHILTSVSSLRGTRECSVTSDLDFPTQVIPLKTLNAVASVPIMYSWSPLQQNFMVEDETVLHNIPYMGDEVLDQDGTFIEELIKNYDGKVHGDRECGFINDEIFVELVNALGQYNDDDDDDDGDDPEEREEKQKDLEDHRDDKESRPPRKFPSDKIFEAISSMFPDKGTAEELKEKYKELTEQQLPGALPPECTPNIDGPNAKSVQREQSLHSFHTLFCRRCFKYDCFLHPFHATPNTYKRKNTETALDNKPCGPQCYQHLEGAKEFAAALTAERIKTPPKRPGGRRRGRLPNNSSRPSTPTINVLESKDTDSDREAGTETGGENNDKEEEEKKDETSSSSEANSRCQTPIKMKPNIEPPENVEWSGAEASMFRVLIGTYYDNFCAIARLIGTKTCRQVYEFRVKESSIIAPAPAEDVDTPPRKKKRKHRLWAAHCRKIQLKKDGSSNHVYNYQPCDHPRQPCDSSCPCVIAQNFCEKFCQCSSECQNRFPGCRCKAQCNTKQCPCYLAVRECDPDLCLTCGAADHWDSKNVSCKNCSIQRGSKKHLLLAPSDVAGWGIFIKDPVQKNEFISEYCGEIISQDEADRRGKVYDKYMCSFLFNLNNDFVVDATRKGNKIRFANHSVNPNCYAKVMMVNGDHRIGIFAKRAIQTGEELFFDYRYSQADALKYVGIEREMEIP
T1 sequence (Q96SW2 whole entry, looked up): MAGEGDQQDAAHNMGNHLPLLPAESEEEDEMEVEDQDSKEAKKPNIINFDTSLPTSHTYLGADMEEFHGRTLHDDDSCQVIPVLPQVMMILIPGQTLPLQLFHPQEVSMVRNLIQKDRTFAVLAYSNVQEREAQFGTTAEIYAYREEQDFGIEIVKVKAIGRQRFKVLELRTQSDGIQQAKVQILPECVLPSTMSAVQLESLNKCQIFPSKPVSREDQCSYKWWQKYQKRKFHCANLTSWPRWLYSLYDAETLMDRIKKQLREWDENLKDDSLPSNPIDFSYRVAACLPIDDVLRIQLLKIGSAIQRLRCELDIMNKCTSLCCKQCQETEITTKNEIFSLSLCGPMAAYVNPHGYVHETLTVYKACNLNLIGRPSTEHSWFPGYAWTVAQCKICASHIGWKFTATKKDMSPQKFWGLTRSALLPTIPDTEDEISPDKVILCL
Assay [3] deals with T1, Protein cereblon/Histone-lysine N-methyltransferase EZH2 (Homo sapiens). Kind of assay: PROTAC activity at CRBN E3 ligase/EZH2 in PRC2 complex in human WSUDLCL2 cells assessed as reduction in H3K27me3 level incubated for 72 hrs by Western blot analysis. As to conditions: dose 0-10 µM. The format is cell-based.
Assay [4] has the same target. Nature of the assay: PROTAC activity at CRBN E3 ligase/EZH2 in PRC2 complex in human WSUDLCL2 cells assessed as induction of EED degradation at up to 10 uM incubated for 72 hrs by Western blot analysis. As to conditions: dose microM <=10, time 72.0 hrs. It counts as cell-based.
Assay [5] shares this target. Nature of the assay: PROTAC activity at CRBN E3 ligase/EZH2 in PRC2 complex in human WSUDLCL2 cells assessed as induction of EZH2 degradation incubated for 72 hrs by Western blot analysis. It counts as cell-based. Particulars: dose 0-10 µM.
Assay [6] has the same target. Kind of assay: PROTAC activity at CRBN E3 ligase/EZH2 in PRC2 complex in human WSUDLCL2 cells assessed as reduction in H3K27me3 level at 1 uM incubated for 48 hrs by Western blot analysis. It counts as cell-based. Summed up:
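WSU-DLCL-2 cells treated 48 h (1 μM for the single-concentration screen), lysed; SDS-PAGE, nitrocellulose transfer, 5% milk block, primary antibody 4 °C overnight, chemiluminescence. Bands quantified by densitometry, normalized to GAPDH, expressed relative to DMSO-treated cells; mean ± SD of three independent experiments, t-test.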

Assay [7] deals with NCI-H1299. Nature of the assay: Downregulation of CEP76 mRNA expression in human NCI-H1299 cells at 10 uM incubated for 48 hrs by qRT-PCR analysis. The format is functional, cell-based. Summed up: (§1)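 Cells treated 48 h. Total RNA extracted with Trizol, reverse-transcribed, and SYBR RT-qPCR run: 95 °C 30 s, then 40 cycles of 95 °C 6 s and 60 °C 20 s. mRNA normalized to the DMSO-treated group. Mean SD of three independent experiments, t-test versus DMSO.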

For assay [8], the system named is NCI-H1299. Kind of assay: Downregulation of CHEK1 mRNA expression in human NCI-H1299 cells at 10 uM incubated for 48 hrs by qRT-PCR analysis. The format is functional, cell-based. Summed up:
as §1

The test system of assay [9] is NCI-H1299. Nature of the assay: Antiproliferative activity against human NCI-H1299 cells harboring SWI/SNF mutant assessed as inhibition of cell growth at 10 uM treated for 9 days by optical microscopic analysis. Particulars: time 9.0 day. The format is functional, cell-based. Summed up: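 Cells seeded at 5 × 10³ per well, grown 24 h, then exposed to compound at 10 μM for 9 days with medium refreshed. Cells were photographed and counted on days 1, 3, 5, 7 and 9. For lines 1-2, EZH2-targeting or control shRNA was induced in the cells. Mean SD of three independent experiments; t-test against control.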

Assay [10] relates to MDA-MB-468. Kind of assay: Downregulation of CENPK mRNA expression in human MDA-MB-468 cells at 10 uM incubated for 48 hrs by qRT-PCR analysis. The format is functional, cell-based. Summed up: as §1
Assay [11] concerns NCI-H1299. Kind of assay: Downregulation of ARL6IP mRNA expression in human NCI-H1299 cells at 10 uM incubated for 48 hrs by qRT-PCR analysis. It counts as functional, cell-based. Summed up: as §1
Assay [12] relates to MDA-MB-468. Kind of assay: Downregulation of CEP76 mRNA expression in human MDA-MB-468 cells at 10 uM incubated for 48 hrs by qRT-PCR analysis. It counts as functional, cell-based. Summed up:
as §1

Assay [13] deals with MDA-MB-468. Kind of assay: Downregulation of ARL6IP mRNA expression in human MDA-MB-468 cells at 10 uM incubated for 48 hrs by qRT-PCR analysis. It counts as functional, cell-based. Summed up: as §1
The test system of a further assay is WSUDLCL2. Kind of assay: Antiproliferative activity against human WSUDLCL2 cells harboring EZH2-Y641F mutant assessed as inhibition of cell growth at 10 uM incubated for 9 days by optical microscopic analysis. It counts as functional, cell-based. As to conditions: time 9.0 day. Summed up: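 WSU-DLCL-2 cells seeded at 5 × 10³ per well, incubated 24 h, then exposed to 10 μM compound for 9 days with medium refreshed. Cells photographed and counted on days 1, 3, 5, 7 and 9. Mean SD of three independent experiments, t-test versus DMSO.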

Assay [14] has as its target T1, Protein cereblon/Histone-lysine N-methyltransferase EZH2 (Homo sapiens). Kind of assay: PROTAC activity at CRBN E3 ligase/EZH2 in PRC2 complex in human WSUDLCL2 cells assessed as reduction in H3K27me3 level at up to 10 uM incubated for 72 hrs by Western blot analysis. As to conditions: dose microM <=10, time 72.0 hrs. The format is cell-based.
Assay [15] deals with A549. Kind of assay: Downregulation of […] mRNA expression in human A549 cells at 10 uM incubated for 48 hrs by qRT-PCR analysis. It counts as functional, cell-based. Summed up: as §1
Assay [16] deals with A549. Nature of the assay: Downregulation of CENPK mRNA expression in human A549 cells at 10 uM incubated for 48 hrs by qRT-PCR analysis. The format is functional, cell-based. Summed up:
as §1

The test system of assay [17] is A549. Kind of assay: Downregulation of TACC3 mRNA expression in human A549 cells at 10 uM incubated for 48 hrs by qRT-PCR analysis. The format is functional, cell-based. Summed up: as §1
In assay [18] the test system is NCI-H1299. Kind of assay: Downregulation of TACC3 mRNA expression in human NCI-H1299 cells at 10 uM incubated for 48 hrs by qRT-PCR analysis. The format is functional, cell-based. Summed up: as §1
In assay [19] the test system is NCI-H1299. Kind of assay: Downregulation of […] mRNA expression in human NCI-H1299 cells at 10 uM incubated for 48 hrs by qRT-PCR analysis. The format is functional, cell-based. Summed up:
as §1

The test system of assay [20] is A549. Nature of the assay: Downregulation of ARL6IP mRNA expression in human A549 cells at 10 uM incubated for 48 hrs by qRT-PCR analysis. The format is functional, cell-based. Summed up:
as §1

Assay [21] relates to MDA-MB-468. Nature of the assay: Downregulation of CHEK1 mRNA expression in human MDA-MB-468 cells at 10 uM incubated for 48 hrs by qRT-PCR analysis. It counts as functional, cell-based. Summed up: as §1
The subject of assay [22] is MDA-MB-468. Kind of assay: Downregulation of […] mRNA expression in human MDA-MB-468 cells at 10 uM incubated for 48 hrs by qRT-PCR analysis. It counts as functional, cell-based. Summed up: as §1
Assay [23] deals with MDA-MB-468. Nature of the assay: Downregulation of TACC3 mRNA expression in human MDA-MB-468 cells at 10 uM incubated for 48 hrs by qRT-PCR analysis. The format is functional, cell-based. Summed up: as §1
In assay [24] the target is T1, Protein cereblon/Histone-lysine N-methyltransferase EZH2 (Homo sapiens). Kind of assay: PROTAC activity at CRBN E3 ligase/EZH2 in PRC2 complex in human WSUDLCL2 cells assessed as induction of EZH2 degradation at up to 10 uM incubated for 72 hrs by Western blot analysis. The format is cell-based. Particulars: dose microM <=10, time 72.0 hrs.
Assay [25] concerns A549. Nature of the assay: Downregulation of CHEK1 mRNA expression in human A549 cells at 10 uM incubated for 48 hrs by qRT-PCR analysis. The format is functional, cell-based. Summed up: as §1
Assay [26] deals with A549. Kind of assay: Downregulation of CEP76 mRNA expression in human A549 cells at 10 uM incubated for 48 hrs by qRT-PCR analysis. The format is functional, cell-based. Summed up: as §1
The test system of assay [27] is NCI-H1299. Nature of the assay: Downregulation of CENPK mRNA expression in human NCI-H1299 cells at 10 uM incubated for 48 hrs by qRT-PCR analysis. It counts as functional, cell-based. Summed up: as §1

This passage reports IC50 and Activity results from ChEMBL document CHEMBL5038571, “Design and Synthesis of EZH2-Based PROTACs to Degrade the PRC2 Complex for Targeting the Noncatalytic Activity of EZH2” (J Med Chem, 2021).

pIC50: −log10 of the molar value. Active and inactive are the calls of the source. The rule behind the calls is not given here.

Sequence of Histone-lysine N-methyltransferase EZH2 (Q15910 whole entry): as the sequence (Q15910 whole entry, looked up) above

With `CC[C@H](C)n1cc(C)c2c(C(=O)NCc3c(C)cc(C)[nH]c3=O)cc(-c3ccc(N4CCN(CCCCCCCCCCCCOc5cccc6c5C(=O)N(C5CCC(=O)NC5=O)C6=O)CC4)nc3)cc21` (stereo not given in full), in [1], the pIC50 is 7.21. For the same molecule, the outcome in [2], in assay [4] and in assay [6] was Active. Also, the Activity entry in assay [3] and in [5] was “Dose-Dependent Effect” in each case.

`CC[C@H](C)n1cc(C)c2c(C(=O)NCc3c(C)cc(C)[nH]c3=O)cc(-c3ccc(N4CCNCC4)nc3)cc21`: the result with NCI-H1299 [7], in the assay with NCI-H1299 [8], in the assay with NCI-H1299 [9], in the assay on MDA-MB-468 [10], in the assay on NCI-H1299 [11] and with MDA-MB-468 [12] was inactive. Also, the outcome (in the assay on MDA-MB-468 [13]; in the assay with A549 [15]; in the assay with A549 [16]; in the assay on A549 [17]; in assay [2]; with NCI-H1299 [18]) was inactive. The result (in the assay with NCI-H1299 [19]; with A549 [20]; with MDA-MB-468 [21]; in [4]; with MDA-MB-468 [22]; in the assay on MDA-MB-468 [23]) was inactive. Moreover, the outcome (in [24]; with A549 [25]; with A549 [26]; in the assay with NCI-H1299 [27]) was inactive. Further, the result (in the assay with WSUDLCL2; in [14]) was Active.
